Columns and labels:
[1] = Parallel Artificial Membrane Permeability Assay adapted for BBB; type: in vitro ADME; conditions: PAMPA-BBB, 25 µM, pH 7.4, 4 h, ambient temperature
In short: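 Test compound diluted in Prisma HT buffer, pH 7.4, to 25 µM final (1% DMSO) in donor wells, 11–12 replicates per compound. Acceptor PVDF filter coated with BBB-1 lipid; brain sink buffer in acceptor wells. Sandwich held 4 h at ambient temperature, unstirred. Absorbance read on a plate reader; −logPe averaged by software.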

[2] = system: preformed aggregates of Aβ and metal–Aβ; assay: Aβ disaggregation experiment; type: biochemical; conditions: aggregates preformed 24 h, compound 50 µM, gel/TEM
In short: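 Aβ40 or Aβ42 (25 µM) in Chelex-treated HEPES/NaCl buffer, pH 6.6 for Cu(II) or 7.4 for Zn(II), with or without CuCl2 or ZnCl2 (25 µM). Aggregated 24 h at 37 °C with agitation. Test compound then added (50 µM) and incubated 4, 8 and 24 h at 37 °C with agitation. Analysed by Tris–tricine gel/Western blot (6E10 antibody) and by uranyl acetate-stained TEM.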

[3] = TEAC assay with cell lysates; type: biochemical; conditions: M17 human neuroblastoma cell lysates, relative to Trolox
In short: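 M17 cells grown in 1:1 MEM/F12K with 10% FBS and penicillin/streptomycin to 80–90% confluence. Washed and harvested in cold PBS, pelleted, then sonicated on ice in 5 mM potassium phosphate pH 7.4 (0.9% NaCl, 0.1% glucose) and cleared at 10 000g, 4 °C. Supernatant mixed with test compound (0.045–0.330 mM), metmyoglobin, ABTS and H2O2; 5 min at room temperature; A750 read. TEAC taken as slope ratio versus Trolox; triplicate.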

[4] = Solution speciation studies of Cu; type: binding; conditions: pH 7.4, based on concentration of unchelated Cu(II)
In short: (§1)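 Ligand and metal chloride mixed at M(II):L = 1:2: CuCl2 25 µM, or ZnCl2 50 or 250 µM depending on ligand. Titrated with small HCl aliquots, recording at least 30 UV–vis spectra over pH 2–9. Stability constants fitted from the spectra; speciation diagrams modelled to give metal-free Cu(II) or Zn(II) at pH 7.4.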

[5] = Solution speciation studies of Zn; type: binding; conditions: pH 7.4, based on concentration of unchelated Zn(II)
In short: as §1

[6] = molecular target: Aβ40/Aβ42 (Homo sapiens, UniProt P05067); assay: Aβ aggregation inhibition experiment; type: biochemical; conditions: Aβ 25 µM
Aβ40/Aβ42, sequence (P05067 672-711 limits assumed): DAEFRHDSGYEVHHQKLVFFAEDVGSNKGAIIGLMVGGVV
In short: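 Aβ stock made in 1% NH4OH, diluted with ddH2O and quantified by A280. Test compound (50 µM, 1% DMSO) added with or without CuCl2/ZnCl2 (25 µM), 37 °C, constant agitation, 4, 8, 24 h. Read by 10–20% Tris–tricine gel, nitrocellulose transfer, anti-Aβ 6E10 Western blot, and TEM.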

[7] = Metal selectivity competition experiments by UV-vis; type: binding; conditions: stoichiometric ratios; 50 µM ligand, pH 7.4
In short: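 Ligand at 50 µM (1% DMSO) in Chelex-treated 20 mM HEPES, pH 7.4, 150 mM NaCl. It was first given 1 or 20 equiv of MgCl2, CaCl2, MnCl2, FeCl2, CoCl2, NiCl2 or CuCl2, then ZnCl2 (50 µM). Fe(II) samples were kept anaerobic by N2 purge. UV–vis spectra were recorded after 5 min at room temperature.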

[8] = 2-Deoxyribose assay; type: biochemical; conditions: ligand 125 µM, CuCl2 10 µM, absence and presence of Aβ (freshly prepared and aggregated)
[9] = In vitro metabolic stability, human liver microsomes; type: in vitro ADME
In short: (§2)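 Liver microsomes incubated with test compound at 1 µM, 37 °C, with ketanserin as reference compound; half-life (t1/2) determined.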

[10] = molecular target: Aβ42 (Homo sapiens, UniProt P05067); assay: Ion mobility-mass spectrometry of early Aβ42 oligomerization; type: biochemical; conditions: IM–MS
Aβ42, sequence (P05067 672-713): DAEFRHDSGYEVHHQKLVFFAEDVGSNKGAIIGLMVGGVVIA
In short: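 Lyophilized Aβ42 dissolved in 10 mM ammonium acetate, pH 7.4, to a final peptide concentration of 10 µM. Analysed by ion mobility on a traveling-wave Q-TOF mass spectrometer.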

[11] = UV-vis variable-pH titration; type: physicochemical; conditions: for pKa: Acidity constant (pKa), pH range 2–8
In short: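 Test compound (50 µM) in 100 mM NaCl, 10 mM NaOH (pH 12) titrated with small HCl aliquots, recording at least 30 UV–vis spectra over pH 2–8. Acidity constants fitted from the spectra; speciation diagram modelled to give the species distribution at pH 7.4.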

[12] = In vitro metabolic stability, mouse liver microsomes; type: in vitro ADME
In short: as §2

[13] = Brain uptake study; type: in vivo, male CD1 mice; conditions: male, CD1, mouse, oral, 10 mg/kg
In short: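 Single 10 mg/kg oral gavage dose in sterile water to male CD1 mice, n = 3. Blood was drawn 5 min post-dose by retro-orbital or cardiac puncture into K2EDTA. Plasma was spun at 2000g for 5 min at 4 °C. Samples underwent protein precipitation and LC-MS/MS; LLOQ 1 ng/mL plasma, 4 ng/mL brain.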

[14] = In vitro metabolic stability, rat liver microsomes; type: in vitro ADME
In short: as §2

[15] = system: N2aAPPswe or N2a cells; assay: Cell viability by MTT assay, Aβ- or metal-Aβ-induced toxicity; type: cell-based, murine; conditions: 10 µM, 24 h, both N2a and N2aAPPswe cells
In short: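 Cells kept at 37 °C under 5% CO2 and seeded at 15 000 cells/well. Given CuCl2 or ZnCl2 (10 µM) plus test compound (10 µM final, 1% DMSO) for 24 h. MTT was added for 4 h at 37 °C and formazan dissolved overnight in acidic DMF/SDS. Absorbance read at 600 nm; viability expressed relative to DMSO-only cells; n = 3.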

[16] = Trolox equivalent antioxidant capacity; type: biochemical; conditions: ABTS cation radicals in EtOH, factor

Nc1cccc2ccc(CO)nc12 [Compound 1, (8-aminoquinolin-2-yl)methanol, reference compound]
−logPe [1]: 4.70 (±0.01)
Effect on preformed metal-free and metal-treated Aβ aggregates [2]: no discernible difference
Antioxidant capacity (TEAC value) in cell lysates [3]: 0.86 ± 0.10
Dissociation constant (Kd) with Cu(II) [4]: micromolar range
Dissociation constant (Kd) with Zn(II) [5]: micromolar range

CN(C)c1ccc(O)cc1 [DAP, 4-(dimethylamino)phenol, reference compound]
Effect on Zn(II)-triggered Aβ aggregation ([6]; ZnCl2 25 µM, compound 50 µM, pH 7.4): influenced Zn(II)-triggered Aβ aggregation, similar to ML

CN(C)c1ccc(O)c(CNc2cccc3ccc(CO)nc23)c1 [ML, 4-(dimethylamino)-2-(((2-(hydroxymethyl)quinolin-8-yl)-amino)-methyl)phenol]
−logPe [1]: 4.49 (±0.01)
Selectivity toward Zn(II) over other divalent metal ions [7]: relatively selective for Zn(II) over Mg(II), Ca(II), or Mn(II)
Copper-mediated generation of hydroxyl radicals [8]: significantly reduced
half-life at 1 µM [9]: < 30 min
Inhibition of Aβ42 dodecamer formation ([10]; 1:5 mixture of Aβ42 and ML): completely
Inhibition of Aβ42 hexamer formation ([10]; 1:5 mixture of Aβ42 and ML): partially
Disaggregation of preformed Aβ42 dodecamers ([10]; Aβ42 on ice ca. 4 h, then ML added (1:5)): disaggregates preformed dodecamers
Effect on preformed metal-free and metal-treated Aβ aggregates [2]: could transform preformed aggregates into relatively smaller, amorphous conformations
pKa ([11]; first of three printed): 2.63
pKa ([11]; second of three printed): 3.97
pKa ([11]; third of three printed): 6.23
Neutral form at physiological pH ([11]; pH 7.4, solution speciation diagram based on the acidity constants): ca. 94%
half-life at 1 µM [12]: < 30 min
Antioxidant capacity (TEAC value) in cell lysates [3]: 1.41 ± 0.15
concentration at 5 min ([13]; brain): 14.3 ± 4 ng/g
concentration at 5 min ([13]; plasma): 5.91 ± 1.24 ng/mL
half-life at 1 µM [14]: < 30 min
Cell survival, compound with and without metal ions (no Aβ) [15]: ca. 85%
Effect on metal-induced Aβ aggregation ([6]; CuCl2 or ZnCl2 25 µM, compound 50 µM, 37 °C): noticeable effects on the modulation of metal-induced Aβ aggregation
Effect on metal-free Aβ40/Aβ42 aggregation ([6]; compound 50 µM, 4, 8, 24 h, 37 °C): could direct the production of Aβ species with a wide range of MW
Dissociation constant (Kd) with Cu(II) [4]: picomolar range
Free radical scavenging (TEAC) in solution relative to DAP, 1 and Trolox [16]: ca. 2.6
Dissociation constant (Kd) with Zn(II) [5]: nanomolar range

Cc1c(C)c2c(c(C)c1O)CCC(C)(C(=O)O)O2 (stereo not drawn) [Trolox, 6-hydroxy-2,5,7,8-tetramethylchroman-2-carboxylic acid]
Antioxidant capacity (TEAC value) in cell lysates [3]: 1.00 ± 0.08
